According to ChEMBL document CHEMBL4818990, “Insight into the binding mode of HIF-2 agonists through molecular dynamic simulations and biological validation” (Eur J Med Chem, 2021):
Activity calls are given as the source filed them. The calls are words filed in the database; no cut-off is given here.

What was measured:
[1] = species: Homo sapiens; assay: Agonist activity at HIF-2 (unknown origin) expressed in bacterial expression system assessed as change in melting temperature at 10 uM measured by thermal shift assay; conditions: filed as agonist
Method in brief: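 HIF-2–ARNT protein complex (1.5M as printed) with 10 μM compound from DMSO stock, final DMSO 0.1%, in 20 mM Tris pH 8.0, 400 mM NaCl. Read on qPCR instrument with thermal-shift dye. Tm from derivative curve; ΔTm = compound Tm minus blank Tm. Four parallel replicates per compound.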

[2] = system: 786-0; assay: (§1) Agonist activity at HIF-2 in human 786-0-HRE-Luc cells assessed as increase in […] intensity measured after 24 hrs by luciferase reporter gene assay; assay type: cell-based; conditions: filed as agonist
Method in brief: (§2)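 786-O cells stably transduced with lentiviral HRE-driven firefly luciferase (single clone), grown in RPMI-1640 + 10% FBS. Seeded, allowed to attach, then given compound in DMSO (2 and 20 μM, or a concentration series) for 24 h. Luminescence read with a firefly luciferase reagent; triplicate cultures, mean ± s.d.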

[3] = system: 786-0; assay: Cytotoxicity against human 786-0-HRE-Luc cells assessed as inhibition of cell proliferation at 1 uM measured after 24 hrs by CCK8 assay; assay type: cell-based; conditions: 786-0, 24 h
[4] = system: 786-0; assay: Agonist activity at HIF-2 in human 786-0-HRE-Luc cells assessed as increase in […] intensity at 2.2 uM measured after 24 hrs by luciferase reporter gene assay relative to control; assay type: cell-based; conditions: filed as agonist; method in brief: as §2
[5] = as §1; assay type: cell-based; conditions: 786-0, 24 h; method in brief: as §2
[6] = system: 786-0; assay: Agonist activity at HIF-2 in human 786-0-HRE-Luc cells at 2 uM measured after 24 hrs by luciferase reporter gene assay; assay type: cell-based; conditions: filed as agonist; method in brief: as §2
[7] = system: 786-0; assay: Agonist activity at HIF-2 in human 786-0-HRE-Luc cells assessed as increase in […] intensity at 6.6 to 20 uM measured after 24 hrs by luciferase reporter gene assay; assay type: cell-based; conditions: dose 6.6-20 µM; method in brief: as §2
[8] = system: 786-0; assay: Cytotoxicity against human 786-0-HRE-Luc cells assessed as inhibition of cell proliferation at 20 uM measured after 24 hrs by CCK8 assay; assay type: cell-based; conditions: 786-0, 24 h
[9] = system: 786-0; assay: Agonist activity at HIF-2 in human 786-0-HRE-Luc cells assessed as increase in […] intensity at 20 uM measured after 24 hrs by luciferase reporter gene assay relative to control; assay type: cell-based; conditions: filed as agonist; method in brief: as §2

ΔTm [1]	Compound	Activity [2]	further results
1.93 °C	Cc1cc(C)cc(NC2=NS(=O)(=O)c3ccccc32)c1	Dose-Dependent Effect	
2.08 °C	O=S1(=O)N=C(Nc2cc(Cl)cc(Cl)c2)c2ccccc21	Dose-Dependent Effect	
2.52 °C	O=S1(=O)N=C(Nc2cc(Br)cc(Br)c2)c2ccccc21	Dose-Dependent Effect	Activity [8]: Non-Toxic; fold change (FC) [9]: 1.63; EC50 [5]: 1.68 µM
2.05 °C	O=S1(=O)N=C(Nc2cc(F)cc(F)c2)c2ccccc21	Dose-Dependent Effect	

Further lines, the compound ahead of its results:

Compound	ΔTm [1]	Activity [2]	further results
O=S1(=O)N=C(Oc2cc(C(F)(F)F)cc(C(F)(F)F)c2)c2ccccc21	0.06 °C		
O=S1(=O)N=C(Nc2ccccc2)c2ccccc21	2 °C	Dose-Dependent Effect	
COc1cc(NC2=NS(=O)(=O)c3ccccc32)cc(OC)c1	1.89 °C	Dose-Dependent Effect	
CN(C1=NS(=O)(=O)c2ccccc21)c1cc(C(F)(F)F)cc(C(F)(F)F)c1	0.27 °C		
O=S1(=O)N=C(Nc2cc(C(F)(F)F)cc(C(F)(F)F)c2)c2ccccc21	2.23 °C		Activity [3]: Toxic; fold change (FC) [4]: 1.41; EC50 [5]: 0.44 µM; Activity [6]: Active; Activity [7]: inactive
O=C1N=C(Nc2cc(C(F)(F)F)cc(C(F)(F)F)c2)c2ccccc21	0.03 °C		
